Experimental data: ChEMBL document CHEMBL4265924, “Inhibitor for FcεRI expression on mast cell from Verbasucum thapsus L” (2018)
Active and inactive are the calls of the source. The rule behind the calls is not given here.

Experiments:
HMC1 [1] = assay: Inhibition of FCepsilonRI expression in human HMC1 cells at 30 uM after 72 hrs by flow cytometric analysis; format: functional; settings: for inhibition (INH): in the assay text read “30 ug/mL” for “30 uM”
In short: (§1)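 HMC-1 human mast cells exposed to test sample for 72 h, then harvested and stained with anti-FcεRI α-chain antibody plus FITC-labelled secondary antibody; surface FcεRI read as FITC fluorescence by flow cytometry. Mean ± SD of triplicate experiments.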

HMC1 [2] = assay: Inhibition of FCepsilonRI expression in human HMC1 cells at 30 to 100 uM after 72 hrs by flow cytometric analysis; format: functional, cell-based; in short: as §1
HMC1 [3] = assay: Inhibition of FCepsilonRIbeta subunit mRNA expression in human HMC1 cells at 50 to 100 uM after 36 hrs by RT-PCR analysis
HMC1 [4] = assay: Inhibition of FCepsilonRIgamma subunit mRNA expression in human HMC1 cells at 50 to 100 uM after 36 hrs by RT-PCR analysis; format: functional, cell-based
In short: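 After 36 h culture of HMC-1 cells with compound, total RNA extracted; mRNA of each FcεRI subunit measured by RT-PCR with ethidium bromide staining of products, normalized to g3pdh and compared with vehicle. Mean ± SD, triplicate experiments.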

Row | Compound | inhibition (HMC1 [2]) | further results
1 | COc1cc2ccc(=O)oc2c(OC)c1OCC(O)C(C)(C)O (single isomer, unassigned; enantiomer 1) | – | inhibition (INH) (HMC1 [1]): 45.1%
2 | COc1c(OCC(O)C(C)(C)O)c(O)cc2ccc(=O)oc12 (racemic) | inactive | –
3 | COc1cc2ccc(=O)oc2c(OC)c1OCC(O)C(C)(C)O (stereo in doubt) | – | inhibition at 30 µM (HMC1 [1]; Homo sapiens, HMC1, 72 h): 44.3%
4 | COc1cc2ccc(=O)oc2c(OC)c1OCC(O)C(C)(C)O (racemic) [listing 1 of 2 here] | – | inhibition (HMC1 [3]): Active; inhibition (HMC1 [4]): inactive
5 | COc1cc2ccc(=O)oc2c(OC)c1OCC(O)C(C)(C)O (racemic) [listing 2 of 2 here] | – | inhibition (INH) (HMC1 [1]): 49%
6 | COc1cc2ccc(=O)oc2c(OC)c1OCCC(C)C | Active | –
7 | COc1cc2ccc(=O)oc2c(OC)c1OCC(O)C(C)C (stereo unspecified) | Active | –
8 | COc1cc2ccc(=O)oc2c(O)c1OCC(O)C(C)(C)O (stereo unspecified) | inactive | –
9 | COc1cc2ccc(=O)oc2c(OC)c1OCCC(C)(C)O | Active | –
10 | COc1cc2ccc(=O)oc2c(OC)c1OCC1OC1(C)C (stereo unspecified) | Active | –
